Measurements: ChEMBL document CHEMBL1153363, “Structure-activity relationships for a series of quinoline-based compounds active against replicating and nonreplicating Mycobacterium tuberculosis” (J Med Chem, 2009)
In brackets after ≈: the same amount, converted by molar mass.

Key:
Format in all cases: functional
Conditions in all cases: 168 h
[1] = tested on: Mycobacterium tuberculosis; experiment: Antitubercular activity against rifampin-resistant Mycobacterium tuberculosis H37Rv ATCC 27294 after 7 days by microplate alamar blue assay
Method in brief: (§1)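 12.8 mM DMSO stocks; two-fold dilutions in Middlebrook 7H12 broth, final 128 to 0.5 µM. Inoculum 2 × 10⁵ cfu/mL, 37 °C. On day 7, Tween 80 plus Alamar Blue added; fluorescence read (ex 530/em 590 nm) after 16-24 h more. MIC = lowest concentration giving ≥90% fluorescence drop versus bacteria-only controls; mean of two runs. RMP and INH positive controls.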

[2] = tested on: Mycobacterium tuberculosis; experiment: Antitubercular activity against isoniazid-resistant Mycobacterium tuberculosis H37Rv ATCC 27294 after 7 days by microplate alamar blue assay; method in brief: as §1
[3] = tested on: Mycobacterium tuberculosis; experiment: Antitubercular activity against streptomycin-resistant Mycobacterium tuberculosis H37Rv ATCC 27294 after 7 days by microplate alamar blue assay; method in brief: as §1

SMILES | MIC [1] [µM] | MIC [2] [µM] | MIC [3] [µM]
CCOC(=O)c1cc(-c2cccc(Oc3cc(C(F)(F)F)nc4ccccc34)c2)on1 | 1.27 (≈ 0.544 µg/mL) | 1.63 (≈ 0.698 µg/mL) | 1.4 (≈ 0.6 µg/mL)
CCOC(=O)c1cc(COc2cc(C(F)(F)F)nc3cc(C(F)(F)F)cc(C(F)(F)F)c23)on1 | 0.99 (≈ 0.497 µg/mL) | 0.98 (≈ 0.492 µg/mL) | 1.55 (≈ 0.779 µg/mL)
NNC(=O)c1ccncc1 [ISONIAZID] | 0.43 (≈ 0.059 µg/mL) | > 128 | 0.45 (≈ 0.0617 µg/mL)
CO[C@H]1/C=C/O[C@@]2(C)Oc3c(C)c(O)c4c(O)c(c(/C=N/N5CCN(C)CC5)c(O)c4c3C2=O)NC(=O)/C(C)=C\C=C\[C@H](C)[C@H](O)[C@@H](C)[C@@H](O)[C@@H](C)[C@H](OC(C)=O)[C@@H]1C [RIFAMPIN] | > 32 | 0.06 (≈ 0.0494 µg/mL) | 0.05 (≈ 0.0411 µg/mL)
CN[C@@H]1[C@H](O[C@H]2[C@H](O[C@H]3[C@H](O)[C@@H](O)[C@H](N=C(N)N)[C@@H](O)[C@@H]3N=C(N)N)O[C@@H](C)[C@]2(O)C=O)O[C@@H](CO)[C@H](O)[C@H]1O [STREPTOMYCIN] | 0.2 (≈ 0.116 µg/mL) | 0.38 (≈ 0.221 µg/mL) | > 32
